Data reported in ChEMBL document CHEMBL4680064, “Natural product inspired optimization of a selective TRPV6 calcium channel inhibitor” (RSC Med Chem, 2020).
The source made the active and inactive calls. The rule behind the calls is not given here.

Columns and labels:
[1] = target: T1, Muscarinic acetylcholine receptor M1 (Homo sapiens, UniProt P11229); assay: Inhibition of human muscarinic M1 receptor at 10 uM
T1 sequence (P11229 whole entry): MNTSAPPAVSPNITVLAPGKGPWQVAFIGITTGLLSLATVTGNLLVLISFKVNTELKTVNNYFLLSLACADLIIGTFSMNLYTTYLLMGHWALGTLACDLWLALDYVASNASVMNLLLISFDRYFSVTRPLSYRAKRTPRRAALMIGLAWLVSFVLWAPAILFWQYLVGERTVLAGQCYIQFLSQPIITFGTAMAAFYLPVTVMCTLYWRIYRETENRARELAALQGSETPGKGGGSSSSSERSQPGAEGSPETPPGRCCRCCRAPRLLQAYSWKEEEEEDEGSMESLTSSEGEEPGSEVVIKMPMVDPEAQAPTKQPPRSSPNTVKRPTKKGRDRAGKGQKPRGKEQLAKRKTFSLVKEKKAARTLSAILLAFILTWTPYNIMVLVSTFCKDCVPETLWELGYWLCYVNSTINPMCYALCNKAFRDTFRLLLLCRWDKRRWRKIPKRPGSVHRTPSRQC

HEK293 [2] = assay: Effect on cadmium induced toxicity in wild type human HEK293 cells assessed as cell survival at 1 to 10 uM incubated for 24 hrs by XTT assay; format: functional, cell-based; conditions: dose 1-10 µM
In short: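 HEK293 wt or HEK-hTRPV6 cells in DMEM with 10% FBS, glutamine, penicillin/streptomycin and non-essential amino acids. Seeded at 1.5 x 10⁴ cells/well and left 24 h, then given CdCl2 at 50 to 0.05 µM with or without test compound at 1.0 or 10 µM; blank was 0.01% DMSO. Incubation 24 h at 37 °C. XTT/PMS read for 2 h at A450−A650, as % viable versus blank. n = 4/concentration, 2 independent experiments.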

[3] = target: Kappa-type opioid receptor (Homo sapiens, UniProt P41145); assay: Inhibition of human kappa-opioid receptor at 10 uM
HEK293 [4] = assay: Antiproliferative activity human HEK293 cells expressing human TRPV6 assessed as cell growth inhibition at 0.4 to 100 uM after 6 days by XTT assay; format: cell-based; conditions: hek293, 144 h, dose 0.4-100 µM, time 6 day
[5] = Inhibition of SOCE in human MDA-MB-231 cells at 5 uM pretreated for 20 mins followed by Tg addition for 10 mins followed by CaCl2 addition by FLIPR assay; format: cell-based; conditions: mda-mb-231, 0.5 h, time 30 min
In short: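 MDA-MB-231 cells at 6 x 10⁴ cells/well in phenol-red-free RPMI with 10% FBS, assayed 16 h later. Loaded in nominally Ca²⁺-free buffer with calcium-5 for 40 min at 37 °C. Compound, with GSK-7975A as reference, given for 20 min. After a 50 s baseline, thapsigargin was added and followed for 10 min, then CaCl2 was added. SOCE taken as AUC of the Ca²⁺ entry trace.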

[6] = target: T2, Transient receptor potential cation channel subfamily V member 6 (Homo sapiens) (UniProt Q9H1D0); assay: Inhibition of human TRPV6 expressed in HEK293 cells assessed as reduction in Cd2+ influx at 10 uM preincubated with compound followed by Cdcl2 addition measured for 12 to 30 mins by Leadmium-green and Alexafluor-594 conjugate based confocal microscopic analysis; format: cell-based; conditions: time lower […], time upper 30.0 min
T2 sequence (whole entry): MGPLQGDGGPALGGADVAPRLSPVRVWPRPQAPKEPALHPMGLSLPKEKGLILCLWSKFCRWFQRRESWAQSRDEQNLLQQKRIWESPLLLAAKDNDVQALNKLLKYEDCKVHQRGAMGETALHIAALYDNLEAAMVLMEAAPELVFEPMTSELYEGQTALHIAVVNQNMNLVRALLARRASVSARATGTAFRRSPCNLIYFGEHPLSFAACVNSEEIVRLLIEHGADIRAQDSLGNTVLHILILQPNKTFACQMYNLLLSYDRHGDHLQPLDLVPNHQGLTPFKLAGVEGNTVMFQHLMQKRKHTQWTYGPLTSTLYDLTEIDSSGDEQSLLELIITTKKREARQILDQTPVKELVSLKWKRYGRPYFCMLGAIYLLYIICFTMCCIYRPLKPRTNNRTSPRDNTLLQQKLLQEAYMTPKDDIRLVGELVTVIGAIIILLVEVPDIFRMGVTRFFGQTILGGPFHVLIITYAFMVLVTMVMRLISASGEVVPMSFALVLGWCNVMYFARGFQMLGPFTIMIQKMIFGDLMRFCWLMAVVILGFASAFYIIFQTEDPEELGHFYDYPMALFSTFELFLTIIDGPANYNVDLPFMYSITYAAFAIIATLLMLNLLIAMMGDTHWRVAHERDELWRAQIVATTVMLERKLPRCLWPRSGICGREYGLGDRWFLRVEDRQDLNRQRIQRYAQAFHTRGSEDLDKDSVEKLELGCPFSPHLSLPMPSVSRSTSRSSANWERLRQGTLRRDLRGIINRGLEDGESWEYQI
In short: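 HEK-hTRPV6 cells on poly-D-lysine chambered coverglass, 24 h. Stained 30 min at 37 °C in nominally Ca²⁺-free buffer with Leadmium Green, Hoechst 33258 and WGA-Alexa Fluor 594 at 5, 1 and 5 ng/µL final. Washed, then test compound at 10 µM or DMSO added. CdCl2 at 50 µM final was added at the start of 30 min confocal imaging at 100X. Total fluorescence per channel was plotted over time.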

SK-OV-3 = assay: Antiproliferative activity against human SK-OV-3 cells assessed as cell growth inhibition at 0.4 to 100 uM after 6 days by XTT assay; format: cell-based; conditions: human, sk-ov-3, 144 h, 100 µM; dose 0.4-100 µM, time 6 day
[7] = target: T3, 5-hydroxytryptamine receptor 1A (Homo sapiens, UniProt P08908); assay: Inhibition of human serotonin 5HT-1A receptor at 10 uM
T3 sequence (P08908 whole entry): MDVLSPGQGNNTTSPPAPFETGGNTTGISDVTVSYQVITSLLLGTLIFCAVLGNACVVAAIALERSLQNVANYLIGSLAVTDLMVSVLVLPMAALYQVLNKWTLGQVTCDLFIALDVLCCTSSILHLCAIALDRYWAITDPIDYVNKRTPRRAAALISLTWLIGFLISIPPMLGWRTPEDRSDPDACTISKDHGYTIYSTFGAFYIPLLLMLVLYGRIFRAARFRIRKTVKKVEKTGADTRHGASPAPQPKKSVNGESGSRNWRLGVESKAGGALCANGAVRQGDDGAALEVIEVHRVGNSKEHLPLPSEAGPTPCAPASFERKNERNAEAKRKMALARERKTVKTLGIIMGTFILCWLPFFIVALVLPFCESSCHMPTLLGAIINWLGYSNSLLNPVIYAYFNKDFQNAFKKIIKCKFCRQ

[8] = Inhibition of rat L-type calcium channel (verapamil site) at 10 uM
HEK293 [9] = assay: Antiproliferative activity against wild type human HEK293 cells assessed as cell growth inhibition at 0.4 to 100 uM after 6 days by XTT assay; format: cell-based; conditions: hek293, 144 h, dose 0.4-100 µM, time 6 day

Sequence of Kappa-type opioid receptor (P41145 whole entry): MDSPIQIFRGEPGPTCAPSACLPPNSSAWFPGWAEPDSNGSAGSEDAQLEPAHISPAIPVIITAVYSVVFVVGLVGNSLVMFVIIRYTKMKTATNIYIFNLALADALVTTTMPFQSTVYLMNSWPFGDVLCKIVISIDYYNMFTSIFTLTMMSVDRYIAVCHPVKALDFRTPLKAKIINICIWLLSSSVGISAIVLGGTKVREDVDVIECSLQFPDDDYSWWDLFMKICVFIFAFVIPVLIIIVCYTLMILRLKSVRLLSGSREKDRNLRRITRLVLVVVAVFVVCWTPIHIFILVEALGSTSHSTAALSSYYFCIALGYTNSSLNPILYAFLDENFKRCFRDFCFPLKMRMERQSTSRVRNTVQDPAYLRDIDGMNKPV

O=c1ccc(CN2CCN([C@H]3CC[C@@](O)(c4cccc(C(F)(F)F)c4)CC3)CC2)c[nH]1
inhibition (INH) [1]: Not Active
Activity (HEK293 [2]): inactive
inhibition (INH) [3]: Not Active
Activity (HEK293 [4]): Non-Toxic
inhibition (INH) [5]: Not Active
inhibition [6]: Active
Activity (SK-OV-3): Non-Toxic
inhibition (INH) [7]: Not Active
inhibition (INH) [8]: Not Active
Activity (HEK293 [9]): Non-Toxic
